Experimental data taken from ChEMBL document CHEMBL2346664, “Synthesis, characterization and in vitro anticancer evaluation of novel 1,2,4-triazolin-3-one derivatives” (2013).

Assays:
Format in all cases: functional
[1] = system: RXF 393; assay: Growth inhibition of human RXF393 cells assessed as cell growth at 10 '-7 M after 48 hrs by sulforhodamine B assay; details: RXF 393, 48 h, read-out: Activity
[2] = system: SF-539; assay: Growth inhibition of human SF539 cells assessed as cell growth at 10 '-8 M after 48 hrs by sulforhodamine B assay; details: SF-539, 48 h, read-out: Activity
[3] = Growth inhibition of human NCI-ADR-RES cells assessed as growth inhibition at 10 uM after 48 hrs by sulforhodamine B assay; details: read-out: GI
[4] = system: RPMI-8226; assay: Growth inhibition of human RPMI8226 cells assessed as growth inhibition at 10 uM after 48 hrs by sulforhodamine B assay; details: RPMI-8226, 48 h, read-out: GI
[5] = system: SK-MEL-5; assay: Growth inhibition of human SK-MEL-5 cells assessed as cell growth at 10 '-6 M after 48 hrs by sulforhodamine B assay; details: SK-MEL-5, 48 h, read-out: Activity
[6] = system: HOP-92; assay: Growth inhibition of human HOP92 cells assessed as growth inhibition at 10 uM after 48 hrs by sulforhodamine B assay; details: HOP-92, 48 h, read-out: GI
[7] = system: SF-539; assay: Growth inhibition of human SF539 cells after 48 hrs by sulforhodamine B assay; details: SF-539, 48 h
[8] = system: HOP-92; assay: Growth inhibition of human HOP92 cells assessed as cell growth at 10 '-5 M after 48 hrs by sulforhodamine B assay; details: HOP-92, 48 h, read-out: Activity
[9] = system: M14; assay: Growth inhibition of human M14 cells after 48 hrs by sulforhodamine B assay; details: M14, 48 h
Method in brief: (§1)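 NCI 60-cell-line five-dose screen. Cells were plated at 5,000–40,000/well by doubling time and grown 24 h at 37 °C, 5% CO2. Time-zero plates were TCA-fixed. Drug from DMSO stock was tested at 0.01, 0.1, 1, 10 and 100 µM final for 48 h continuous exposure. Read-out was SRB at 515 nm. GI50 is the concentration giving 50% reduction in net protein increase versus untreated control.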

[10] = system: SK-MEL-5; assay: Growth inhibition of human SK-MEL-5 cells assessed as growth inhibition at 10 uM after 48 hrs by sulforhodamine B assay; details: SK-MEL-5, 48 h, read-out: GI
[11] = system: OVCAR-8; assay: Growth inhibition of human OVCAR8 cells assessed as growth inhibition at 10 uM after 48 hrs by sulforhodamine B assay; details: OVCAR-8, 48 h, read-out: GI
[12] = system: SNB-19; assay: Growth inhibition of human SNB19 cells assessed as cell growth at 10 '-6 M after 48 hrs by sulforhodamine B assay; details: SNB-19, 48 h, read-out: Activity
[13] = system: SW-620; assay: Growth inhibition of human SW620 cells assessed as cell growth at 10 '-8 M after 48 hrs by sulforhodamine B assay; details: SW-620, 48 h, read-out: Activity
[14] = system: RPMI-8226; assay: Growth inhibition of human RPMI8226 cells after 48 hrs by sulforhodamine B assay; details: RPMI-8226, 48 h
[15] = system: HCT-15; assay: Growth inhibition of human HCT15 cells assessed as growth inhibition at 10 uM after 48 hrs by sulforhodamine B assay; details: HCT-15, 48 h, read-out: GI
[16] = system: OVCAR-5; assay: Growth inhibition of human OVCAR5 cells after 48 hrs by sulforhodamine B assay; details: OVCAR-5, 48 h
[17] = system: CAKI-1; assay: Growth inhibition of human CAKI-1 cells assessed as growth inhibition at 10 uM after 48 hrs by sulforhodamine B assay; details: CAKI-1, 48 h, read-out: GI
Method in brief: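 Percent growth inhibition from the single 10^-5 M NCI-60 screen, reported as 100 minus growth percent. Growth percent was measured after 48 h drug exposure at 37 °C, 5% CO2, using TCA fixation, SRB staining and absorbance at 515 nm, against untreated controls and time-zero plates.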

[18] = system: SK-MEL-28; assay: Growth inhibition of human SK-MEL-28 cells after 48 hrs by sulforhodamine B assay; details: SK-MEL-28, 48 h
[19] = system: ACHN; assay: Growth inhibition of human ACHN cells assessed as cell growth at 10 '-6 M after 48 hrs by sulforhodamine B assay; details: read-out: Activity
Method in brief: (§2)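 Percent growth at each of the five concentrations of the 48 h continuous-exposure NCI SRB screen. Drug stocks were in DMSO at 400× the top final concentration and diluted in medium with gentamicin. Growth was calculated as [(Ti-Tz)/(C-Tz)]×100 when Ti ≥ Tz, or [(Ti-Tz)/Tz]×100 when Ti < Tz. Tz plates were fixed at drug addition; untreated wells served as control. Absorbance was read at 515 nm.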

[20] = system: PC-3; assay: Growth inhibition of human PC3 cells after 48 hrs by sulforhodamine B assay; details: PC-3, 48 h
[21] = system: RPMI-8226; assay: Growth inhibition of human RPMI8226 cells assessed as cell growth at 10 '-8 M after 48 hrs by sulforhodamine B assay; details: RPMI-8226, 48 h, read-out: Activity
[22] = system: SF-295; assay: Growth inhibition of human SF295 cells assessed as cell growth at 10 uM after 48 hrs by sulforhodamine B assay; details: SF-295, 48 h, read-out: Activity
[23] = system: K562; assay: Growth inhibition of human K562 cells after 48 hrs by sulforhodamine B assay; details: K562, 48 h; method in brief: as §1
[24] = system: HOP-62; assay: Growth inhibition of human HOP62 cells assessed as cell growth at 10 '-5 M after 48 hrs by sulforhodamine B assay; details: HOP-62, 48 h, read-out: Activity
[25] = system: SK-MEL-2; assay: Growth inhibition of human SK-MEL-2 cells assessed as cell growth at 10 '-5 M after 48 hrs by sulforhodamine B assay; details: SK-MEL-2, 48 h, read-out: Activity
[26] = system: CAKI-1; assay: Growth inhibition of human CAKI-1 cells assessed as cell growth at 10 '-7 M after 48 hrs by sulforhodamine B assay; details: CAKI-1, 48 h, read-out: Activity; method in brief: as §2
[27] = system: RXF 393; assay: Growth inhibition of human RXF393 cells after 48 hrs by sulforhodamine B assay; details: RXF 393, 48 h
[28] = system: NCI-H23; assay: Growth inhibition of human NCI-H23 cells assessed as growth inhibition at 10 uM after 48 hrs by sulforhodamine B assay; details: NCI-H23, 48 h, read-out: GI
[29] = system: 786-0; assay: Growth inhibition of human 786-0 cells assessed as cell growth at 10 '-7 M after 48 hrs by sulforhodamine B assay; details: 786-0, 48 h, read-out: Activity; method in brief: as §2
[30] = read-out: LD50 (the source's name)

In the case of `Cc1cc(=O)oc2cc(OCCn3c(C)nn(-c4ccc(Cl)cc4)c3=O)ccc12`, the growth at 0.1 µM [1] is reported as 90%, the growth at 0.01 µM [2] is reported as 102% and the inhibition of growth at 10 µM [3] is reported as 75.3%. It also gave an inhibition of growth at 10 µM [4] of 69%, a growth at 1 µM [5] of 47% and an inhibition of growth at 10 µM [6] of 52.6%. The GI50 [7] was 4060 nM, the TGI [7] was 4740 nM and the CC50 [7, 30] was over 1000 nM. For the same molecule, the growth at 10 µM [8] was 55%, the GI50 [9] was 2360 nM and the TGI [9] was over 1000 nM. It also gave a CC50 [9, 30] of over 1000 nM, an inhibition of growth at 10 µM [10] of 89.2% and an inhibition of growth at 10 µM [11] of 82.3%. For the same molecule, the growth at 1 µM [12] was 80%, the growth at 0.01 µM [13] was 99% and the GI50 [14] was 1100 nM. The TGI [14] was over 1000 nM, the CC50 [14, 30] was over 1000 nM and the inhibition of growth at 10 µM [15] was 82.3%. It also gave a GI50 [16] of 2190 nM, a TGI [16] of over 1000 nM and a CC50 [16, 30] of over 1000 nM. It also gave an inhibition of growth at 10 µM [17] of 80.5%, a GI50 [18] of 3130 nM and a TGI [18] of over 1000 nM. For the same molecule, the CC50 [18, 30] was over 1000 nM, the growth at 1 µM [19] was 95% and the GI50 [20] was 8130 nM. It also gave a TGI [20] of over 1000 nM, a CC50 [20, 30] of over 1000 nM and a growth at 0.01 µM [21] of 101%. For the same molecule, the growth at 10 µM [22] was 14%, the GI50 [23] was 1290 nM and the TGI [23] was over 1000 nM. The CC50 [23, 30] was over 1000 nM, the growth at 10 µM [24] was 8% and the growth at 10 µM [25] was 62%. The growth at 0.1 µM [26] was 92%, the GI50 [27] was 2760 nM and the TGI [27] was 3000 nM. It also gave a CC50 [27, 30] of over 1000 nM, an inhibition of growth at 10 µM [28] of 54.2% and a growth at 0.1 µM [29] of 104%.
